ChEMBL document CHEMBL4610015, “Scaffold-hopping identifies furano[2,3-d]pyrimidine amides as potent Notum inhibitors” (Bioorg Med Chem Lett, 2020)

Key:
[1] = Intrinsic clearance in mouse liver microsomes; format: ADME, Microsome; conditions: read-out: CLH
[2] = Efflux ratio of apparent permeability in dog MDCK-MDR1 cells; format: ADME, cell-based, Canis lupus familiaris
[3] = Apparent permeability across apical to basolateral membrane in dog MDCK-MDR1 cells; format: ADME, cell-based, Canis lupus familiaris
[4] = Apparent permeability across basolateral to apical membrane in dog MDCK-MDR1 cells; format: ADME, cell-based, Canis lupus familiaris
[5] = biological target: T1, Palmitoleoyl-protein carboxylesterase NOTUM (Homo sapiens, UniProt Q6P988, C330S); format: cell-based
T1 sequence (Q6P988 20-496 C330S limits assumed): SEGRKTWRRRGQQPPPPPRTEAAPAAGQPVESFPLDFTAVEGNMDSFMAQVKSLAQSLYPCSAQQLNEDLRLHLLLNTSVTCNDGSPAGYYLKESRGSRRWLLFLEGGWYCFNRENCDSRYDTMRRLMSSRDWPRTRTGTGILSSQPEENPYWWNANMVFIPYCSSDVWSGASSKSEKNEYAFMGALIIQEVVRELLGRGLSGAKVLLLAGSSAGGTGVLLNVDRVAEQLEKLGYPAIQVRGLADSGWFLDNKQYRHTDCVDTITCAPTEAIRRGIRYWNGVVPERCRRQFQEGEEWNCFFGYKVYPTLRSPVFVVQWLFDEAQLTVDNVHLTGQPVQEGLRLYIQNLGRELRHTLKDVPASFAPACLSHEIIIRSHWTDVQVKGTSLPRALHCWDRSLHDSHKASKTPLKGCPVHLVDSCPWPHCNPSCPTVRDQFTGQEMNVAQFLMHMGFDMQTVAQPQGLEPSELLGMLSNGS

[6] = Stability of the compound in citrate buffer at pH 4 measured up to 24 hrs by UPLC-MS analysis; format: physicochemical; conditions: pH 4, 24 h
How it was run: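 Incubated in 0.1 M citrate buffer at pH 4 and sampled at several time points up to 24 h. The parent amide was monitored by UPLC-MS.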

[7] = biological target: T1, Palmitoleoyl-protein carboxylesterase NOTUM; format: ADME, cell-based; conditions: 72 h

Compound	microsomal CLint [1] [µL/min/mg]	efflux ratio [2]	Papp A→B [3] [nm/s]	Papp B→A [4] [nm/s]	IC50 [5] [nM]	Stability [6]	Stability [7]
O=C1CN(C(=O)CSc2ncnc3c(C4CC4)c(Cl)sc23)CN1	19	3.7	38	140			
O=C(CSc1ncnc2c(C3CC3)c(Cl)sc12)N1CCOCC1	> 500	0.95	400	380			
O=C(CSc1ncnc2c(C3CC3)c(Cl)sc12)N1CCn2cnnc2C1	29	98	9.5	930	1.1		
Cc1sc2ncnc(SCC(=O)N3CC(=O)N(C)C3)c2c1Cl						Stable	Stable
O=C1CN(C(=O)CSc2ncnc3c(C4CC4)c(Cl)sc23)CCN1	24	8.2	79	650			

Continued, values first:

microsomal CLint [1] [µL/min/mg]	efflux ratio [2]	Papp A→B [3] [nm/s]	Papp B→A [4] [nm/s]	IC50 [5] [nM]	Stability [6]	Stability [7]	Compound
				3			Cc1sc2ncnc(SCC(=O)O)c2c1Cl
					Stable	Stable	Cc1sc2ncnc(SCC(=O)N3CCn4cnnc4C3)c2c1Cl
